FXIa inh – factor XIa (human) inhibition. P03951. purified FXIa, Boc-Glu-Ala-Arg-AMC fluorogenic substrate. inhibition, % at 5 µM. 0.14% of 220,000 active. AID 798;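 active = inhibition of at least 40%; inactive = inhibition below 40%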;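 also: fluorescence of freed AMC excited at 355 nm; 0% = enzyme without compound and 100% = no enzyme blank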
Thrombin inh – blocks human thrombin protease activity. inhibition, % at 5 µM. alpha-thrombin, Boc-VPR-AMC fluorogenic substrate cleavage. 0.26% of 220,000 active. P00734. AID 1046;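 active = inhibition at or above 40%; inactive = inhibition below 40%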;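 also: 0% = enzyme with no compound and 100% = wells without enzyme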
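Material: Human alpha-thrombin protein | Buffer or medium: pH 7.5 Tris-saline with Tween 20 | Reagent: Boc-VPR-AMC substrate, 15 µM final | Schedule: Reaction at ambient temperature | Detection: AMC fluorescence at 355 nm excitation and 460 nm emission | Evaluation: Percent inhibition scaled between no-compound controls and no-enzyme blanks | Controls: no-compound enzyme wells and no-enzyme blanks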
FXIIa inh – blocks human coagulation factor XIIa protease activity | purified FXIIa, Boc-QGR-AMC fluorogenic substrate, 2 h | inhibition, % at 5 µM | 0.3% of 220,000 active | P00748; in the data active = inhibition above about 40%;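 also: 0% = enzyme with no compound and 100% = blank without enzyme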
m-calpain inh – calpain II (pig) inhibition | inhibition, % at 16 µM | AID 1236 | purified calpain II, fluorogenic peptide substrate, 30 min | 0.37% of 220,000 active;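 active = inhibition above about 50%, limit read from the data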
hK5 inh – blocks human kallikrein 5 protease activity; recombinant hK5, fluorogenic AMC substrate cleavage; 0.59% of 210,000 active; Q9Y337; inhibition, % at 5 µM;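 active = inhibition of 40% or more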;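 also: 0% = enzyme controls without compound and 100% = no-enzyme blanks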
Target sequence (Q9Y337 67-293 limits assumed): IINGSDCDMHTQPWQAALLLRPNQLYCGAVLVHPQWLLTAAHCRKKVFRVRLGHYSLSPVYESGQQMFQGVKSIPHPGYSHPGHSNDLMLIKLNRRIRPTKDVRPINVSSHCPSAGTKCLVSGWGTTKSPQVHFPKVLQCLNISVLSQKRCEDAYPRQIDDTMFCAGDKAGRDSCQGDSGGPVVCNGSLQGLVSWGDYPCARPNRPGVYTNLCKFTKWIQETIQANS
Starred values were filed as active, the others as inactive. The list is not random: actives were taken first. Their share in the collection is about 1.4%.

For CC1=Nc2ccc(C)cc2/C1=C/c1c(N)n2c(S(=O)(=O)C(C)C)nsc2nc1=O the results were FXIa inh -5, Thrombin inh -7, FXIIa inh 6, m-calpain inh -26 and hK5 inh -3.
`CC(C)CCNC(=O)c1ccc(Cl)c(NC(=O)c2ccccc2F)c1` gave FXIa inh -6, Thrombin inh -10, FXIIa inh 2, m-calpain inh 9 and hK5 inh -9.
CC(C)c1ccc(NC(=O)C2CCCN(S(=O)(=O)c3cnc[nH]3)C2)cc1 (configuration not stated) was read as FXIa inh -2, Thrombin inh 8, FXIIa inh -1, m-calpain inh 10 and hK5 inh 62*.
Cc1nc(C)c(NC(=O)N2CCc3ccccc32)cc1NC(=O)N1CCc2ccccc21 was read as FXIa inh 3, Thrombin inh 22, FXIIa inh -1, m-calpain inh -57 and hK5 inh 76*.
`CCCC(C(=O)NC1CCCCC1)N(Cc1ccco1)C(=O)CNS(=O)(=O)c1ccccc1` (configuration not stated) gave FXIa inh -4, Thrombin inh -2, FXIIa inh 6, m-calpain inh -7 and hK5 inh -7.
For CN(C/C=C/c1ccccc1)C1CCCCC1 the results were FXIa inh -3, Thrombin inh -1, FXIIa inh 3, m-calpain inh -12 and hK5 inh -2.
CCCn1c(=S)[nH]c2cc(C(=O)N3CCN(c4ccccc4OC)CC3)ccc2c1=O was read as FXIa inh 4, Thrombin inh -1, FXIIa inh 12, m-calpain inh -12 and hK5 inh -10.
For O=C(COC(=O)c1cc(=O)c2ccccc2o1)NC1CCCCC1 the results were FXIa inh 42*, Thrombin inh 12, FXIIa inh 27, m-calpain inh 18 and hK5 inh 19.
CCOC(=O)Cc1csc(SCC(=O)NC2CCCC(C)C2C)n1 (configuration not stated) was read as FXIa inh -11, Thrombin inh 2, FXIIa inh 8, m-calpain inh 1 and hK5 inh 13.
`CCOC(=O)c1cc(NC(=O)N2CCOCC2)c(C)nc1C` gave FXIa inh -6, Thrombin inh -4, FXIIa inh -2, m-calpain inh 5 and hK5 inh 2.
For O=C(O)c1cc([N+](=O)[O-])ccc1N1CCCCC1 the results were FXIa inh 8, Thrombin inh -5, FXIIa inh 9, m-calpain inh 33 and hK5 inh -14.
Screening COc1cccc(OC)c1-c1nn2c(-c3ccco3)nnc2s1 returned FXIa inh 8, Thrombin inh 38, FXIIa inh 45*, m-calpain inh 29 and hK5 inh 45*.
For CSc1nc2cc3c(cc2n1C(=O)c1ccc(C)cc1)OCCO3 the results were FXIa inh 67*, Thrombin inh 88*, FXIIa inh 15, m-calpain inh -38 and hK5 inh 26.
For Cn1c(Cl)nc2c1c(=O)n(Cc1cccc(Br)c1)c(=O)n2C the results were FXIa inh 14, Thrombin inh 104*, FXIIa inh 12, m-calpain inh 1 and hK5 inh 34.
`Cc1cc2ncn(-c3ncnc4sc5c(c34)CCCC5)c2cc1C` gave FXIa inh -1, Thrombin inh 0, FXIIa inh 7, m-calpain inh 9 and hK5 inh -8.
COc1ccccc1NC(=O)N(Cc1ccco1)Cc1cc2cccc(C)c2[nH]c1=O was read as FXIa inh 2, Thrombin inh 2, FXIIa inh 9, m-calpain inh 5 and hK5 inh -5.
Screening COCCNc1ccc(N2C(=O)C3CCCCC3C2=O)cc1[N+](=O)[O-] (configuration not stated) returned FXIa inh 0, Thrombin inh 0, FXIIa inh 8 and m-calpain inh 43.
For CCCn1cnc2cc(NCc3cccc(OC)c3O)ccc21 the results were FXIa inh 5, Thrombin inh -2, FXIIa inh 19, m-calpain inh -61 and hK5 inh -5.
`CCOC(=O)N1CCN(c2ccc(C(=O)c3cccc(F)c3)cc2)CC1` gave FXIa inh -7, Thrombin inh -6, FXIIa inh -2, m-calpain inh 58* and hK5 inh 0.

Compound activity: PubChem, several laboratories
